# High-throughput results deposited in PubChem by Broad Institute.
# ERAP1 inh – inhibitors of human ERAP1 aminopeptidase; Q9NZ08; inhibition, % at 10.7 µM; AID 652197; 0.15% of 340,000 active; recombinant ERAP1, Leu-AMC fluorescence, 60 min;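 active = mean replicate inhibition of at least 30%, or all replicates individually reaching that 30% level; inactive = mean below 30% and not every replicate reaching it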;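 note: 0% = neutral control wells and 100% = L-leucinethiol positive control wells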
# E-sel inducer – induces E-selectin expression in human endothelial cells; HUVEC E-selectin immunofluorescence imaging; normalized: neutral wells 0, TNF-alpha wells 100; activation, % at 7.58 µM; 0.37% of 260,000 active; AID 686992;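 active = mean E-selectin-positive cell signal at least 10% of the positive control, reached in at least 60% of replicates, without over 20% cell loss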
#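 material = human umbilical vein endothelial cells (HUVEC), E-selectin induction | quantity = 3,000 cells/well | medium = EGM-2 growth medium on 0.1% gelatin-coated wells | technique = immunofluorescence imaging | read-out basis = % PE-positive cells | control set = TNF-alpha positive control, DMSO neutral control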
# PglD DTNB – blocks C. jejuni PglD acetyltransferase activity; AID 602405; inhibition, % at 12.5 µM; 0.098% of 360,000 active; purified PglD enzyme, DTNB colorimetric CoA detection; in the data active = inhibition above about 16%, passing the limit was not always enough
# DENV2 CPE rescue – DENV2-induced cell death inhibition; 1.7% of 350,000 active; CPE inhibition, % at 9.99 µM; DENV2-infected cells, cytopathic effect rescue, plate reader; in the data active = CPE inhibition above about 20%, passing the limit was not always enough; tested in BHK-21 cells;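 note: 0% = median of neutral control wells and 100% = median of positive control wells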
# SIRT5 block – sirtuin-5 (human) deacylase inhibition. Q9NXA8. Purified SirT5, succinyl-peptide AMC, trypsin-coupled fluorescence. inhibition, % at 15 µM. 1.1% of 330,000 active; in the data active = inhibition above about 15%
# Target sequence (Q9NXA8 whole entry, looked up): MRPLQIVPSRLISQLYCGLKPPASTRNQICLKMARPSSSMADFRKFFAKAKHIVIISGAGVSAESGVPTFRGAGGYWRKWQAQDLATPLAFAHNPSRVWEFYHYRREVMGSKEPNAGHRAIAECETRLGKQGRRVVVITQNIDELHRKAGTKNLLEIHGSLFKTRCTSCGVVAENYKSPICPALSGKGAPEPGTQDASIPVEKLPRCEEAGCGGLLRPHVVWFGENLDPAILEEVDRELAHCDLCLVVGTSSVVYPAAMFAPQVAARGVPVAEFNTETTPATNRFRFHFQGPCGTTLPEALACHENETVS
# * = called active by the depositor; . = no result given. Sampled rows, rich in hits. Any-hit rate of the full collection: about 2.5%.
SMILES,ERAP1 inh,E-sel inducer,PglD DTNB,DENV2 CPE rescue,SIRT5 block
C[C@H](CO)N1C[C@H](C)[C@H](CN(C)C(=O)Nc2ccccc2)Oc2c(NC(=O)C3CCOCC3)cccc2C1=O,0.3,6.2,-4.6,14.6,-1.5
Cc1ccccc1C1=C/C(=C(\SS/C(C(=O)c2ccc(OCC(=O)O)c(Cl)c2Cl)=C2\C=C(c3ccccc3C)SS2)C(=O)c2ccc(OCC(=O)O)c(Cl)c2Cl)SS1,17.8,-4.0,.,0.0,68.6*
CN(C)c1nc(-c2ccccc2)cc(C(F)(F)F)c1C#N,.,.,6.4,.,.
CC1=NCCN1CCNC(=O)Nc1cc(C)cc(C)c1,.,.,5.2,-0.5,21.4*
Cc1ccccc1OCC(=O)Nc1ccc(N2CCOCC2)cc1N1CCOCC1,1.8,.,-0.6,2.8,-5.2
COc1cccc(-c2c(-c3cc(OC)cc(OC)c3)n(C)c3ccc(Br)cc23)c1,0.3,1.2,-4.3,5.8,.
COc1ccc(NC(=O)Nc2ccc3c(c2)C(=O)N([C@@H](C)CO)C[C@H](C)[C@H](CN(C)Cc2ccc(C(=O)O)cc2)OCCCC[C@H](C)O3)cc1,-19.7,0.0,4.5,80.1*,2.5
COc1cccc(OCCCN2CCC(C(O)(c3ccccc3)c3ccccc3)CC2)c1,1.7,0.1,.,-5.3,.
CCN(Cc1nc2cc(Cl)ccc2c(=O)[nH]1)C(=O)c1nn(C)c(=O)c2ccccc12,62.7*,.,0.8,-1.4,1.2
O=C(Nc1cccc(Cl)c1)N1C[C@@H]2[C@H](c3ccccc31)[C@@H](CO)N2CC1CCCCC1,.,-0.4,0.8,.,.
COc1ccc(NC(=O)N(C)C[C@H]2Oc3ccc(NC(=O)Nc4ccccc4)cc3CC(=O)N([C@H](C)CO)C[C@@H]2C)cc1,0.8,-0.1,-4.3,0.3,0.1
O=C1CN(O)C=C2N=c3ccccc3=C2N1c1ccc([N+](=O)[O-])cc1,-3.2,.,-7.1,-3.2,0.2
C[C@H](CO)N1C[C@H](C)[C@@H](CN(C)C(=O)Nc2ccc3c(c2)OCO3)OCCCC[C@H](C)Oc2ccc(NC(=O)Nc3ccc(C(F)(F)F)cc3)cc2C1=O,-0.4,3.8,-4.6,0.8,2.4
Cc1cccc(S(=O)(=O)N(C)C[C@H]2OCc3ccccc3-c3c(n(C)c4ccccc34)C(=O)N([C@H](C)CO)C[C@H]2C)c1,0.5,-0.4,3.7,7.6,18.4*
COCc1cccc(-c2csc(C(NC(C)=O)c3ccc(F)c(F)c3)n2)c1 (stereo not drawn),0.0,-0.2,0.7,-1.9,-2.5
CCOC(=O)C1(C)CCN1C(=O)c1cccc(Cl)c1 (stereo not drawn),-2.3,-0.1,1.7,6.0,32.1*
C[C@@H]1CCCCO[C@@H](CN(C)CC2CCCCC2)[C@@H](C)CN([C@H](C)CO)C(=O)c2cc(N(C)C)ccc2O1,4.2,0.0,2.2,48.3*,3.3
C[C@H](CO)N1C[C@H](C)[C@@H](CN(C)Cc2ccc3c(c2)OCCN3C)OCc2ccccc2-c2c(n(C)c3ccccc23)C1=O,-3.3,-0.1,.,37.3*,5.8
CCn1c(C)cc(/C=C2/SC(=O)N(C(C)C(=O)OC)C2=O)c1C (stereo not drawn),3.3,-0.1,-6.9,-1.4,-1.0
COCCNC(=O)CCCn1c(=O)c2cc(OC)c(OC)cc2n(CC(=O)Nc2ccccc2OC)c1=O,.,3.2,.,7.6,0.6
CN(C)C(=O)C[C@H]1C=C[C@@H](NC(=O)c2ccc(F)cc2)[C@H](CO)O1,.,0.3,0.5,5.3,-3.7
C[C@@H]1CN([C@@H](C)CO)C(=O)c2c(c3ccccc3n2C)-c2ccccc2CO[C@H]1CN(C)S(=O)(=O)c1ccc(Cl)cc1,2.4,-0.6,0.1,9.8,1.3
CSc1cccc(CN2CCN(Cc3ccc(F)c(F)c3)C(CCO)C2)c1 (stereo not drawn),13.2,.,.,.,15.6*
C#CC1(NC(=O)NC(C)(C)C)CCCCC1,-2.0,0.9,.,.,-6.7
COc1ccc(NC(=O)CCSc2nnnn2C)cc1,0.5,0.0,-0.6,-8.3,17.8*
COc1ccccc1OCC(=O)Nc1ccc(N2CCOCC2)cc1N1CCOCC1,-0.2,0.5,2.0,29.1*,-1.4
Cn1c(SCc2cc(=O)n3cc(Br)ccc3n2)nnc1C1COc2ccccc2O1 (stereo not drawn),.,.,2.1,.,.
CCOC(=O)CSc1nc(=O)n2ccc(C)cc2n1,-2.5,1.0,.,-1.5,31.2*
C[C@@H]1CN([C@@H](C)CO)C(=O)c2cc(C3=CCCCC3)cnc2O[C@@H]1CN(C)C(=O)C1CCOCC1,2.4,0.2,2.1,-3.5,-14.9
C[C@@H]1CN([C@@H](C)CO)C(=O)c2cc(NC(=O)Cc3cn(C)c4ccccc34)ccc2O[C@H]1CN(C)S(=O)(=O)c1ccc(F)cc1,-0.8,0.8,0.7,15.6,-0.2
